According to ChEMBL document CHEMBL1153852, “Steroidal lactones as inhibitors of 17beta-hydroxysteroid dehydrogenase type 5: chemical synthesis, enzyme inhibitory activity, and assessment of estrogenic and androgenic activities” (Eur J Med Chem, 2009):

Columns and labels:
Assay type in all cases: cell-based
[1] = target: T1, Aldo-keto reductase family 1 member C3 (Homo sapiens) (UniProt P42330); assay: Inhibition of human 17beta-HSD5 expressed in HEK293 cells assessed as enzyme-mediated transformation of [14C]-4-androstene-3,17-dione in to [14C]-testosterone at 3 uM after 18 hrs
T1 sequence (whole entry): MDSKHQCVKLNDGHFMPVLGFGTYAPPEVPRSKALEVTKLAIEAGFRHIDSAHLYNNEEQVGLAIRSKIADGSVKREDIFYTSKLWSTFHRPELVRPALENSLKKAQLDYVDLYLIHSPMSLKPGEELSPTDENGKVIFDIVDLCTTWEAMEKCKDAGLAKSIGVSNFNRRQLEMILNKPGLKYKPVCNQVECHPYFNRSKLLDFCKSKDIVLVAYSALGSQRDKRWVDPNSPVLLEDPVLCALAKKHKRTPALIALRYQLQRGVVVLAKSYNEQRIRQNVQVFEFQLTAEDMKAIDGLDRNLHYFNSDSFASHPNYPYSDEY
Outline: (§1)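 Intact HEK-293 cells stably over-expressing human 17β-HSD5, in freshly changed culture medium. [14C]-4-androstene-3,17-dione is added at 100 nM with inhibitor from an ethanolic solution; controls get ethanol only. After 18 h the conversion to [14C]-T is measured.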

[2] = target: T1, Aldo-keto reductase family 1 member C3 (Homo sapiens); assay: Inhibition of human 17beta-HSD5 expressed in HEK293 cells assessed as enzyme-mediated transformation of [14C]-4-androstene-3,17-dione in to [14C]-testosterone at 0.3 uM after 18 hrs; outline: as §1
[3] = target: T2, Aldo-keto reductase family 1 member C3 (Homo sapiens, UniProt P42330); assay: Inhibition of human 17beta-HSD5 expressed in HEK293 cells assessed as enzyme-mediated transformation of [14C]-4-androstene-3,17-dione in to [14C]-testosterone after 18 hrs
T2 sequence (P42330 whole entry): T1 sequence (whole entry)
Outline: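 Intact HEK-293 cells stably over-expressing human 17β-HSD5, in fresh culture medium. [14C]-4-androstene-3,17-dione 0.1 μM with inhibitor added in ethanol (ethanol alone as control), 18 h.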

| SMILES | inhibition [1] [%] | inhibition [2] [%] | IC50 [3] [nM] |
| --- | --- | --- | --- |
| C[C@]12CC[C@@H]3c4ccc(O)cc4CC[C@H]3[C@@H]1CC[C@@]21CCC(O)O1 (mixture of isomers) | 61 | 19 |  |
| COC1CC[C@@]2(CC[C@H]3[C@@H]4CCc5cc(O)ccc5[C@H]4CC[C@@]32C)O1 (stereo in doubt; 8) | 16 | 0 |  |
| C[C@]12CC[C@@H]3c4ccc(O)cc4CC[C@H]3[C@@H]1CC[C@@]21CCC(=O)O1 | 79 | 47 |  |
| C[C@]12CC[C@@H]3c4ccc(O)cc4CC[C@H]3[C@@H]1C[C@@H]1CC(=O)O[C@@H]12 | 62 | 30 |  |
| COC(=O)C1CC[C@@]2(CC[C@H]3[C@@H]4CCc5cc(O)ccc5[C@H]4CC[C@@]32C)OC1=O (mixture of isomers) | 92 | 78 | 72 |
| C[C@]12CC[C@@H]3c4ccc(O)cc4CC[C@H]3[C@@H]1C[C@H]1CCC(=O)O[C@H]12 | 52 | 6 |  |
| C=CCC1CC[C@@]2(CC[C@H]3[C@@H]4CCc5cc(O)ccc5[C@H]4CC[C@@]32C)OC1=O (mixture of isomers) | 91 | 68 | 107 |
| C[C@]12CC[C@@H]3c4ccc(O)cc4CC[C@H]3[C@@H]1CC[C@]21CCC(=O)O1 | 45 | 22 |  |
| C[C@]12CCC(=O)C=C1CC[C@@H]1[C@@H]2CC[C@]2(C)C(=O)CC[C@@H]12 | 45 | 21 |  |
| C[C@]12CCC3(CCC(=O)O3)CC1CC[C@@H]1[C@@H]2CC[C@@]2(C)[C@H]1CC[C@@]21CCC(=O)O1 (stereo partly drawn) | 29 | 7 |  |
| CC(=O)S[C@@H]1CC2=CC(=O)CC[C@]2(C)[C@H]2CC[C@@]3(C)[C@@H](CC[C@@]34CCC(=O)O4)[C@H]12 | 57 | 27 |  |
| C[C@]12CCC(=O)CC1C(=O)C[C@@H]1[C@@H]2CC[C@@]2(C)[C@H]1CC[C@@]21CCC(=O)O1 (stereo partly drawn) | 45 | 14 |  |
| C[C@]12CC[C@@H]3c4ccc(O)cc4CC[C@H]3[C@@H]1CC[C@@]21CCCCC(=O)O1 | 93 | 90 | 42 |
| CCCC1CC[C@@]2(CC[C@H]3[C@@H]4CCc5cc(O)ccc5[C@H]4CC[C@@]32C)OC1=O (mixture of isomers) | 83 | 41 |  |
| C[C@]12CCC(=O)C=C1CC[C@@H]1[C@@H]2CC[C@@]2(C)[C@H]1CC[C@@]21CCC(=O)O1 | 61 | 19 |  |
| C[C@]12CC[C@@H]3c4ccc(O)cc4CC[C@H]3[C@@H]1C[C@@H]1CCCC(=O)O[C@@H]12 | 91 | 70 | 66 |
| CC1CC(=O)O[C@]2(CC[C@H]3[C@@H]4CCc5cc(O)ccc5[C@H]4CC[C@@]32C)C1 (mixture of isomers) | 94 | 88 | 19 |
| C[C@]12CC[C@@H]3c4ccc(O)cc4CC[C@H]3[C@@H]1CC[C@@]21CC=CC(=O)O1 | 92 | 79 | 49 |
| COC1CC[C@@]2(CC[C@H]3[C@@H]4CCc5cc(O)ccc5[C@H]4CC[C@@]32C)O1 (stereo in doubt; 7) | 4 | 0 |  |
| C[C@]12CCC(=O)CC1CC[C@@H]1[C@@H]2CC[C@@]2(C)[C@H]1CC[C@@]21CCC(=O)O1 (stereo partly drawn) | 63 | 15 |  |
| C[C@]12CC[C@@H]3c4ccc(O)cc4CC[C@H]3[C@@H]1C[C@@H]1CCC(=O)O[C@@H]12 | 85 | 55 |  |
